Bioassay records as filed in PubChem.
Compounds with a hit are over-represented: about 2.9% of the library has one in this group of screens.
UBC13 inh: human UBC13 polyubiquitination inhibition; P61088; inhibition, % at 20 µM; UBC13 polyubiquitin chain formation, TR-FRET; 330,000 tested, 0.47% active; in the data active = inhibition above about 45%, passing the limit was not always enough; inconclusive = no clear call, values can overlap the other calls
M18AAP inhibitor: blocks P. falciparum M18 aspartyl aminopeptidase. 290,000 tested, 1.2% active. AID 1822. inhibition, % at 7.35 µM. recombinant PfM18AAP, H-Glu-NHMec fluorogenic cleavage;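 active = inhibition above the campaign mean inhibition over all tested compounds plus 3 SD, cut at about 28% in these data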;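 also: 0% = plate median of test compound wells and 100% = 2 mM ZnCl2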
EBNA-1 inhibitor: blocks EBNA-1 binding to DNA | 300,000 tested, 0.34% active | inhibition, % at 14.8 µM | EBNA-1 DNA binding, fluorescence polarization; in the data active = inhibition above about 28%
PfGluPho inh: PfG6PD (Plasmodium falciparum) enzyme inhibition. PfGluPho enzyme, NADPH resazurin-diaphorase fluorescence. inhibition, % at 20 µM. 350,000 tested, 0.78% active. AID 504690;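 active = inhibition reaching at least a set limit at 20 µM in the primary screen, cut at about 59% in these data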;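 also: 0% = DMSO wells with substrate and 100% = DMSO wells lacking glucose-6-phosphate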
ZTA counter: blocks Epstein-Barr virus ZTA, an EBNA-1 counter-screen; P03206; ZTA-DNA binding, fluorescence polarization; inhibition, % at 11 µM; 320,000 tested, 0.15% active; in the data active = inhibition above about 33%
Apaf1 inhib: inhibitors of human Apaf-1 apoptosome; O14727; reconstituted apoptosome caspase-3 activity, DEVD-Rh110 fluorescence; inhibition, % at 20 µM; 330,000 tested, 0.71% active; active = inhibition of at least 40% at 20 µM;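 also: plate controls were DMSO wells for no effect and DEVD-CHO caspase inhibitor wells for full effect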
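System – cell-free apoptosome with Apaf-1, procaspase-3 and caspase-9 · Buffer or medium – pH 7.5 Hepes buffer with CHAPS, BSA, DTT · Also added – cytochrome c with DEVD-Rh110 · Times – 30 min compound preincubation, 50 min activation, room temperature · Technique – Rh110 fluorescence intensity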
EBNA-1 inh conf: EBNA-1 (EBV) inhibition, confirmation; shares compounds with EBNA-1 inhibitor; Recombinant EBNA-1 DBD, Cy5-DNA fluorescence polarization; inhibition, % at 14.8 µM; 830 tested, 35% active;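 active = mean inhibition across replicates above a set limit taken from the earlier primary screen, cut at about 28% in these data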;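 also: plate controls were EBNA-1 protein with DMSO for no effect and wells lacking EBNA-1 for full effect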
ZTA counter trip: blocks Epstein-Barr virus ZTA in triplicate, EBNA-1 counter-screen | Zta-ZRE DNA binding, Cy5 fluorescence polarization | 830 tested, under 10 active | shares compounds with EBNA-1 inhibitor | inhibition, % at 11.1 µM | AID 2328;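 active = mean inhibition over triplicates above a set limit taken from the primary EBNA-1 screen, cut at about 37% in these data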;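 also: purified full length Zta protein with Cy5 labeled ZRE DNA probe; 0% = Zta with DMSO and 100% = wells lacking Zta protein; inhibitors lower polarization by freeing the labeled DNA probe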
* = called active by the depositor; ? = inconclusive; nt = not tested or not shown.

SMILES	UBC13 inh	M18AAP inhibitor	EBNA-1 inhibitor	PfGluPho inh	ZTA counter	Apaf1 inhib	EBNA-1 inh conf	ZTA counter trip
N#C/C(=C\c1cn(CCOc2ccccc2F)c2ccccc12)C(=O)NCc1cccs1	-8	-2	124*	2	20	5	26	-5
COc1cc2nc(N3CCN(c4cc(C)ccc4C)CC3)nc(N)c2cc1OC	43	-12	16	11	2	29	nt	nt
Cc1ccc2nc(-c3cccc(NC(=O)c4ccc5c(c4)OCCO5)c3)oc2c1	-5	0	35*	-14	19	8	23	7
CCN1C(=O)N[C@H](c2ccccc2)C(C(C)=O)=C1C	0	nt	13	-7	22	-11	nt	nt
COc1cccc(-c2cc(C(=O)Nc3cnn(Cc4ccc(F)cc4)c3)no2)c1	-5	-2	47*	-13	-2	-1	32*	18
O=C(Nc1ccc2oc(-c3ccc4ccccc4c3)nc2c1)c1ccc2c(c1)OCCO2	-3	-10	31*	-5	12	0	25	9
COC(=O)COc1ccc(/C=N/NC(=O)c2ccc(N(Cc3ccccc3)S(C)(=O)=O)cc2)cc1	-6	-6	67*	-6	-20	16	16	0
CCCCc1nc2cc(C(=O)N3CCN(c4cnccn4)CC3)ccc2o1	2	4	-14	-5	-10	-22	nt	nt
Cc1sc2nc(SCC(=O)Nc3ccccc3F)[nH]c(=O)c2c1C	0	-8	30*	-7	1	3	42*	-16
CCOc1ccc(-c2c(C(=O)N/N=C/c3cccs3)nnn2-c2nonc2N)cc1	-9	7	-5	-4	11	0	nt	nt
COCCn1c(/C=C/c2ccccc2)nc2ccccc21	11	2	-1	44	8	-4	nt	nt
CCOC(=O)CCSc1cc(C)c2ccccc2n1	33	7	-13	9	-12	13	nt	nt
COc1ccc(N=Cc2c(O)n(-c3ccc(OC)cc3)c(=O)c3ccccc23)cc1	0	0	65*	-13	9	-3	56*	8
COc1ccc(CCN2C(=O)N[C@@H](CCC(=O)O)C2=O)cc1	2	-5	-10	-2	-7	-2	nt	nt
COCCCN1CCc2[nH]c(=S)[nH]c(=O)c2C1	2	6	1	-8	-2	-12	nt	nt
O=C(NCc1ccc2c(c1)OCO2)C12CN(Cc3ccccc3)CC1C(c1cccc([N+](=O)[O-])c1)=NO2 (stereo unspecified)	-38	16	174*	6	11	16	-21	-5
CC(NC(=O)COC(=O)c1cc(=O)c2ccccc2o1)c1ccccc1 (stereo unspecified)	-20	nt	nt	9	nt	0	nt	nt
O=C(CCCN1C(=O)/C(=C/c2ccccc2Cl)SC1=S)NCCCN1CCOCC1	18	0	2	-12	-11	13	nt	nt
CCCOc1cccc(-c2nnc(N)s2)c1	-5	2	33*	-14	-10	-3	-6	5
N#C/C(=C(/O)COC(=O)CSc1ccc2ccccc2c1)c1nc2ccccc2[nH]1	-8	5	39*	-29	9	6	9	10
O=c1c2ccccc2oc2ccc(C#CC3(O)CCCCC3)cc12	16	nt	12	25	-25	27	nt	nt
COc1ccc(-c2csc(NC(=S)NC(=O)c3ccc(S(=O)(=O)N(C)C)cc3)n2)cc1OC	-16	6	46*	-5	15	-30	59*	41*
Cc1c(NS(=O)(=O)c2ccc3c(c2)CCN3C(=O)C2CC2)c(=O)n(-c2ccccc2)n1C	5	-2	43*	-9	4	-4	-4	0
Cc1cccc(COC(=O)Nc2ccc(NC(=O)c3ccccc3Cl)cc2)c1	6	-5	48*	-16	-13	0	5	-5
O=C(c1ccc(Br)cc1)N1CCN(Cc2ccccc2)CC1	8	3	5	-11	-5	2	nt	nt
COc1ccc2cc(/C=N/NC(=O)c3ccc(CN(c4ccc(C)c(C)c4)S(C)(=O)=O)cc3)c(Cl)nc2c1	-2	-1	53*	0	-3	5	24	14
